# Data from publication PMC7312786 (Biochemistry, 2018).
# Where “and” joins values, the source holds several entries; their conditions need not be identical. Identical values can stand only once.
# Assays:
# [1] = molecular target: T1, hpol η binding to primer–template DNA (Homo sapiens, UniProt Q9Y253); assay: Fluorescence anisotropy DNA binding assay; conditions: 1–12 μM inhibitor, also above the IC50
# T1 sequence (Q9Y253 1-437): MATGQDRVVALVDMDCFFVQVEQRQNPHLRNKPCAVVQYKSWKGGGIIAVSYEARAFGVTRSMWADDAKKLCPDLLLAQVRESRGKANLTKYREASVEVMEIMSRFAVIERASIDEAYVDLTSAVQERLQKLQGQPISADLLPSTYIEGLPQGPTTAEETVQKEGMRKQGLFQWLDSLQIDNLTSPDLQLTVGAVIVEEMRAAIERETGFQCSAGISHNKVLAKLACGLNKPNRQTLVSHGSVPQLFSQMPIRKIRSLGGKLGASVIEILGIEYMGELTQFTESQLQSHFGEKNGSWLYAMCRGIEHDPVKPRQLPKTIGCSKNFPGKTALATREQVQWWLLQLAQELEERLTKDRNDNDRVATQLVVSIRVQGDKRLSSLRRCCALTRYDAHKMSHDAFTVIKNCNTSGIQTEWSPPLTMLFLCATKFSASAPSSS
# TbPol I = TbPol I (Mycobacterium tuberculosis, UniProt P9WNU5); assay: Fluorescence-based pol activity assay, Tb Pol I; assay type: biochemical; conditions: 20 μM PNR-7-02; mean (±SD)
# [2] = system: hpol η-deficient HAP-1 cells; assay: Cell viability; assay type: cell-based, human
# Procedure, shortened: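 HAP-1 parental or CRISPR hpol η-null cells in IMDM with 10% FBS and 1% antibiotic/antimycotic, passage 8–10, seeded 5000 cells/well. Next day: CDDP 0–100 μM alone or with 0.1 or 1 μM test compound, 48 h. Cells washed twice in DPBS, then 2 μM Calcein-AM for 30 min at 25 °C; fluorescence ex 490/em 520 nm. Viability as % of untreated. […] Combination index by Chou–Talalay.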
# [3] = system: γH2AX in hpol η-deficient HAP-1 cells; assay: γH2AX immunoblotting, hpol η-deficient HAP-1 cells; assay type: cell-based, human
# Procedure, shortened: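 HAP-1 cells treated with DMSO or 0.5 μM CDDP combined with 0.1 or 1 μM test compound. Pellets lysed at 4 °C in HEPES pH 7.5/Triton X-100 buffer with phosphatase and protease inhibitors. 30–40 μg protein run on 4–20% SDS-PAGE, transferred to nitrocellulose. Probed with anti-γH2AX (S139) 1:1500 and HRP anti-rabbit 1:4000; β-actin loading control; chemiluminescence. Bands normalized to β-actin, relative to DMSO; three biological replicates; t test.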
# hpol η [4] = molecular target: T2, hpol η (Homo sapiens, UniProt Q9Y253); assay: Steady-state kinetic analysis of hpol η activity; assay type: biochemical
# T2 sequence (Q9Y253 1-437): T1 sequence (Q9Y253 1-437)
# OVCAR3 cells = assay: Combined treatment of OVCAR3 cells with CDDP and PNR-7-02; assay type: cell-based, human
# hpol β = hpol β (Homo sapiens, UniProt P06746); assay: Fluorescence-based pol activity assay, hpol β; assay type: biochemical; conditions: 20 μM PNR-7-02
# hpol ε = molecular target: T3, hpol ε (Homo sapiens, UniProt Q07864, D275A/E277A); assay: Fluorescence-based pol activity assay, hpol ε; assay type: biochemical
# T3 sequence (Q07864 1-1189 D275A/E277A limits assumed): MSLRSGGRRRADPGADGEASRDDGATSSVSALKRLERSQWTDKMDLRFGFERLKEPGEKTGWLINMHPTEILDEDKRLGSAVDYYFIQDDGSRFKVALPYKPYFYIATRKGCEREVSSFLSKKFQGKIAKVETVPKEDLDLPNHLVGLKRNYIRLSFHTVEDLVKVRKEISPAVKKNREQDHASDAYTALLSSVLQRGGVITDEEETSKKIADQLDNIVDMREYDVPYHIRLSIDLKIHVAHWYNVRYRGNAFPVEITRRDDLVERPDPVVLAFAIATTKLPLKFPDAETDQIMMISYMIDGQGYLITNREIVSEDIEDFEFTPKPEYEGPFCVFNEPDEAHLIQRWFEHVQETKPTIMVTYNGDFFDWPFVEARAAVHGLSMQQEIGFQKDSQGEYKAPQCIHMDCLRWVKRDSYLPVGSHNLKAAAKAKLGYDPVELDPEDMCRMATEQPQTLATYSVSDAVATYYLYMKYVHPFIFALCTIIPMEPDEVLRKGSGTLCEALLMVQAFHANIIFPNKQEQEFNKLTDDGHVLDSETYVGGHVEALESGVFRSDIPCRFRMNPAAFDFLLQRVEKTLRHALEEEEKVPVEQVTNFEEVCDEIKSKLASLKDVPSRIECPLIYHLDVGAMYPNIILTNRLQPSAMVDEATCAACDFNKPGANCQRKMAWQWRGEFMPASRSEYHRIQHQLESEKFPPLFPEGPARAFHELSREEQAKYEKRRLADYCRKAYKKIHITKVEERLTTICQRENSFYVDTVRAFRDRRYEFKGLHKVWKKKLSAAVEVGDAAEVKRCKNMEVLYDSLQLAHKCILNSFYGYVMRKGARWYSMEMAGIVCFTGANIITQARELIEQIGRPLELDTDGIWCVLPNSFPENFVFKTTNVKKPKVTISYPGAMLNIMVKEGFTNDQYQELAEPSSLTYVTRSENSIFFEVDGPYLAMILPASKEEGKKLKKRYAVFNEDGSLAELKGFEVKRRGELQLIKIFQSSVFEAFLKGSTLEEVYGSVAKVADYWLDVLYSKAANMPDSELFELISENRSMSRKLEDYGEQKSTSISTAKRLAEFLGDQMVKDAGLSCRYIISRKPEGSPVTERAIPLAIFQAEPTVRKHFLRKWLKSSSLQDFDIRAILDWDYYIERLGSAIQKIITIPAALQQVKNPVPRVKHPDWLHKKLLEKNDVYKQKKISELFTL
# hpol η [5] = molecular target: T2, hpol η; assay: Fluorescence-based DNA polymerase activity assay, hpol η; assay type: biochemical; conditions: 20 μM PNR-7-02; mean (±SD), three experiments
# hpol η [6] = molecular target: T2, hpol η; assay: HPG labeling / MS protein footprinting of hpol η; assay type: binding; conditions: 20 and 100 μM PNR-7-02
# Procedure, shortened: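 Protein footprinting: hpol η (10 μM) preincubated 10 min at 37 °C with 20 μM (1:2) or 100 μM (1:10) test compound in 50 mM HEPES pH 7.8, 10 mM MgCl₂, 10% DMSO. Then 500 μM HPG for 60 min at 37 °C in the dark; quenched with 200 mM arginine. SDS-PAGE, then MS. Modified arginine taken as fraction of total per residue, normalized to the HPG-alone sample.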
# Sequence of TbPol I (P9WNU5 whole entry): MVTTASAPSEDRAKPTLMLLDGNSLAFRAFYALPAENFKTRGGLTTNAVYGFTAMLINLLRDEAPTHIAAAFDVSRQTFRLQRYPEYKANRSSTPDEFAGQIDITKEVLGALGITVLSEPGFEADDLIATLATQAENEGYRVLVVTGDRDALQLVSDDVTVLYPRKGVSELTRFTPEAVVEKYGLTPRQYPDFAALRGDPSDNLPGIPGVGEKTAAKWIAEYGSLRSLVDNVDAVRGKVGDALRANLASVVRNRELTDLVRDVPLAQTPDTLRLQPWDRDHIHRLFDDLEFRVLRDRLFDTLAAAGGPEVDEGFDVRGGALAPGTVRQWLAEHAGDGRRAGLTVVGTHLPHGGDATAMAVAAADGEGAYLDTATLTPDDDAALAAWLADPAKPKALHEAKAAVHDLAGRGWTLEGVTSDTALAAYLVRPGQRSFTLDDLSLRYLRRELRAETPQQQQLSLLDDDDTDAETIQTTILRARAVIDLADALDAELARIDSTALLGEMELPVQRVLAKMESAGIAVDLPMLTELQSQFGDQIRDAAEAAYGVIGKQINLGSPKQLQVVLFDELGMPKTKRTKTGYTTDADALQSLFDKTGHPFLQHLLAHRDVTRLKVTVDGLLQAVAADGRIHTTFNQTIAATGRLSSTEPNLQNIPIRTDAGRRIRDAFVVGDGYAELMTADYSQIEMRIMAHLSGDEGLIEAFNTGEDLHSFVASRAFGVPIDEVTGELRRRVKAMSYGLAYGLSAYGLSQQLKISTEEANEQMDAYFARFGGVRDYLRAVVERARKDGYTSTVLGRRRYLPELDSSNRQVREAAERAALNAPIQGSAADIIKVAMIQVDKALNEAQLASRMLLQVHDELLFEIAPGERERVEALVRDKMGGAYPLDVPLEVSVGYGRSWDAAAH
smiles,measurement,setting,value
"O=C1NC(=S)NC(=O)C1=Cc1cn(Cc2ccc3ccccc3c2)c2ccc(Cl)cc12 [PNR-7-02, 5-((5-chloro-1-(naphthalen-2-ylmethyl)-1H-indol-3-yl)methylene)-2-thioxodihydropyrimidine-4,6-(1H,5H)-dione]","Change in Kd,DNA for hpol η binding to DNA",[1],less than 20%
same,"Pol activity relative to DMSO control, TbPol I",TbPol I,93 (±2) %
same,Effect of adding PNR-7-02 on toxicity of CDDP,[2]; hpol η-deficient cells,does not have a notable effect
same,Combination index with CDDP,"[2]; hpol η-deficient cells, 0.1 μM PNR-7-02",1.02
same,Combination index with CDDP,"[2]; hpol η-deficient cells, 1 μM PNR-7-02",0.90
same,EC50,"[2]; read-out: EC50, cell viability, PNR-7-02 alone, hpol η-deficient HAP-1, 48 h",5.6 µM
same,"μH2AX, combination treatment versus CDDP alone",[3]; CDDP + PNR-7-02,did not increase
same,μH2AX formation,[3]; PNR-7-02 alone,did not change
same,"Effect on KM,dTTP of hpol η",hpol η [4]; 0–9 μM PNR-7-02,nonlinear increase
same,Effect on kcat of hpol η,hpol η [4]; PNR-7-02 near or below the IC50,no change
same,Combination index (CI) with CDDP,OVCAR3 cells,0.4
same,Effect on hpol β,hpol β,no effect
same,"Pol activity relative to DMSO control, hpol β",hpol β; mean (±SD),103 (±8) %
same,"Pol activity relative to DMSO control, hpol ε","hpol ε; 20 μM PNR-7-02, mean (±SD)",32 (±5) %
same,Specificity for hpol η over replicative pols (hpol ε),hpol ε; from activity at 20 μM PNR-7-02,5–10 fold
same,"Pol activity relative to DMSO control, hpol η",hpol η [5],4.4 (±3.8) % and < 5%
same,HPG modification of Arg351 of hpol η,hpol η [6],completely abrogated
